High-throughput results deposited in PubChem BioAssay by several laboratories.
IMP-1 inh – blocks Pseudomonas aeruginosa IMP-1 metallo-beta-lactamase. purified IMP-1, nitrocefin hydrolysis, epi-absorbance fluorescence. inhibition, % at 5.6 µM. 290,000 tested, 0.45% active. AID 1556;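 active = inhibition above the mean plus 3 SD of all compounds in the same screening run, cut at about 4.5% in these data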
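System – purified recombinant IMP-1 beta-lactamase · Input – IMP-1 dispensed at 0.2 nM · Timing – 15 min preincubation plus 25 min reaction at 25 °C · Signal – Epi-absorbance fluorescence, 480 nm excitation, 530 nm emission · Measure – percent IMP-1 inhibition derived from blank-referenced optical density · Controls – Enzyme-plus-DMSO low control, enzyme-free DMSO high control · Replication – singlicate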
PHOSPHO1 inh – inhibitors of human PHOSPHO1 phosphatase; 290,000 tested, 1.1% active; recombinant PHOSPHO1, absorbance phosphatase assay; inhibition, % at 13.3 µM; AID 1565; Q8TCT1; in the data active = inhibition above about 60%
Target sequence (Q8TCT1 whole entry, looked up): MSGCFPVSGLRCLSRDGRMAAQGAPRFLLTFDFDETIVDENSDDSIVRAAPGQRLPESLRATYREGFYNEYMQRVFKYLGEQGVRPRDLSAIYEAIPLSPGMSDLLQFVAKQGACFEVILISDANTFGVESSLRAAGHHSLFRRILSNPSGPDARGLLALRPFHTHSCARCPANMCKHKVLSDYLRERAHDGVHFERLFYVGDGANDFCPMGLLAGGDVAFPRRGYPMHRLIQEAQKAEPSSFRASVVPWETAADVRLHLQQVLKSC
ARFGAP1 inh – inhibits rat ARF GTPase activating protein 1 | Q62848 | Arfgap1-stimulated ARF1 GTP hydrolysis, GDP FP detection | inhibition, % at 16.5 µM | 360,000 tested, 0.26% active;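 active = inhibition above a per-plate limit, mean inhibition of low control wells plus 3 SD, cut at about 25% in these data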
Target sequence (Q62848 1-136 limits assumed): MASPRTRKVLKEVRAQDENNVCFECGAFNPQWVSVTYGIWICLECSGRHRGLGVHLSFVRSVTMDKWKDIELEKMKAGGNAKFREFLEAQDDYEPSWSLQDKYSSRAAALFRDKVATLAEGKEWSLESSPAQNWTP
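System: truncated rat Arfgap1 GAP domain / Medium: HEPES-based buffer, pH 7.5 / Also added: N-terminally truncated human ARF1-GTP substrate / Incubation: enzyme reaction 120 min at 25 °C after 20 min preincubation / Measured by: FP of antibody-bound GDP Alexa 633 tracer, ex 620/em 688 nm / Replicates: singlicate, each compound tested once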
Calb FLC – C. albicans growth modulation with fluconazole | C. albicans CaCi-2 + fluconazole, Alamar Blue growth, 48 h | growth inhibition, % (no concentration beside the values) | 300,000 tested, 0.57% active;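 active = growth inhibition above about 58% in most replicates, limit read from the data, passing the limit was not always enough; inconclusive = exactly half the replicates above a set limit; inactive = most replicates below a set limit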;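 note: all wells also contain fluconazole at 8 µg/ml as a sub-toxic cotreatment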
ASAP1 inh – ASAP1 ArfGAP inhibition | ASAP1-stimulated ARF1 GTP hydrolysis, GDP FP detection | inhibition, % at 16.5 µM | 360,000 tested, 0.19% active; in the data active = inhibition above about 25%
VIM-2 inh – blocks Pseudomonas aeruginosa VIM-2 metallo-beta-lactamase; 290,000 tested, 0.89% active; purified VIM-2, nitrocefin hydrolysis, epi-absorbance fluorescence; AID 1527; inhibition, % at 5.6 µM;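 active = inhibition above the mean of all tested compounds plus 3 SD, cutoff set per screening run, cut at about 7.5% in these data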;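 note: red hydrolysis product quenches plate fluorescence so inhibitors raise well fluorescence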
Hits are given with their value. Only some compounds are listed: those with a hit (about 2.6% of all), similar ones and a draw of the others.

Screening COc1ccc(-c2nn(C)c(=O)c3ccccc23)cc1CNS(C)(=O)=O returned IMP-1 inh inactive, PHOSPHO1 inh inactive, ARFGAP1 inh inactive, Calb FLC inactive, ASAP1 inh inactive and VIM-2 inh 8.5.
CCCCNc1cccc2c1S(=O)(=O)N[C@@H](Cc1ccccc1)CO2 was read as ARFGAP1 inh inactive and ASAP1 inh inactive.
Nc1[nH]c(C(=O)c2ccc(Br)cc2)c(-c2ccccc2)c1C(=O)NCCc1c[nH]c2ccccc12 was read as ARFGAP1 inh inactive and ASAP1 inh inactive.
Cc1nc(Sc2ccccc2)c(C#N)c(C)c1[N+](=O)[O-] was read as IMP-1 inh inactive, PHOSPHO1 inh inactive, ARFGAP1 inh inactive, Calb FLC inactive, ASAP1 inh inactive and VIM-2 inh 8.6.
`COc1ccc(N=C(C)C2=C(O)CSC2=O)cc1` gave IMP-1 inh inactive, PHOSPHO1 inh 89, ARFGAP1 inh inactive, Calb FLC inactive, ASAP1 inh inactive and VIM-2 inh inactive.
For C/C(=N\Nc1ccc(Cl)cc1)c1ccccn1 the results were IMP-1 inh inactive, PHOSPHO1 inh 94, ARFGAP1 inh inactive, Calb FLC inactive, ASAP1 inh inactive and VIM-2 inh inactive.
CN(C)Cc1csc(NC(=O)Nc2ccccc2Cc2ccccc2)n1 was read as ARFGAP1 inh inactive and ASAP1 inh inactive.
`O=C(N/N=C/c1cn(CCOc2ccccc2)c2ccccc12)c1ccncc1` gave IMP-1 inh inactive, PHOSPHO1 inh inactive, ARFGAP1 inh inactive, Calb FLC inactive, ASAP1 inh inactive and VIM-2 inh inactive.
Screening O=C(N/N=C/c1c(O)ccc2ccccc12)Nc1ccccc1 returned ARFGAP1 inh inactive, Calb FLC inactive and ASAP1 inh inactive.
Screening Cc1nc(-c2cccc(NC(=O)c3ccc(Br)o3)c2)cs1 returned IMP-1 inh inactive, PHOSPHO1 inh inactive, ARFGAP1 inh inactive, Calb FLC inactive, ASAP1 inh inactive and VIM-2 inh inactive.
O=C1CSc2ccc(S(=O)(=O)NCc3ccccc3Cl)cc2N1 was read as IMP-1 inh inactive, PHOSPHO1 inh inactive, ARFGAP1 inh inactive, Calb FLC inconclusive, ASAP1 inh inactive and VIM-2 inh inactive.
For N#CC1=C2SCN(Cc3ccco3)CN2C(=O)CC1c1c(F)cccc1Cl (configuration not stated) the results were IMP-1 inh inactive, PHOSPHO1 inh 79, ARFGAP1 inh inactive, Calb FLC inactive, ASAP1 inh inactive and VIM-2 inh inactive.
For COc1cc(OC)c(CN2CCC(CO)(CCOc3ccccc3)CC2)c(OC)c1 the results were IMP-1 inh inactive, PHOSPHO1 inh 64, ARFGAP1 inh inactive, Calb FLC inactive, ASAP1 inh inactive and VIM-2 inh inactive.
CCN1/C(=C/c2cccc[n+]2C)Sc2ccc(OC)cc21 was read as IMP-1 inh inactive, PHOSPHO1 inh inactive, ARFGAP1 inh inactive, Calb FLC 99, ASAP1 inh inactive and VIM-2 inh inactive.
`CCC(=O)NC(c1ccc(Cl)cc1Cl)c1ccc2cccnc2c1O` (configuration not stated) gave IMP-1 inh inactive, PHOSPHO1 inh inactive, ARFGAP1 inh inactive, Calb FLC 107, ASAP1 inh inactive and VIM-2 inh inactive.
Screening Cc1cc(C(=O)COC(=O)C2=NNC(=O)CC2)c(C)n1-c1ccc(OC(F)F)cc1 returned IMP-1 inh inactive, PHOSPHO1 inh inactive, ARFGAP1 inh inactive, Calb FLC inactive, ASAP1 inh inactive and VIM-2 inh inactive.
Screening N#Cc1c(C(F)(F)F)cc(-c2ccco2)nc1SCc1ccncc1 returned IMP-1 inh inactive, PHOSPHO1 inh 82.0, ARFGAP1 inh inactive, Calb FLC inactive, ASAP1 inh inactive and VIM-2 inh inactive.
`COC(=O)C1=C(C)N(C)C(=NCc2cc(OC)c(OC)c(OC)c2)NC1c1ccc(Cl)cc1` (configuration not stated) gave ARFGAP1 inh inactive and ASAP1 inh inactive.
Screening COc1ccccc1-c1ccc2c(c1)[C@@H]1C[C@H]3[C@@H](CN1CC2)[C@H](C)ON3C returned ARFGAP1 inh inactive and ASAP1 inh inactive.
Cc1nc(C)c(C(=O)N/N=C/c2cc(Br)ccc2O)s1 was read as IMP-1 inh inactive, PHOSPHO1 inh inactive, ARFGAP1 inh inactive, Calb FLC 89, ASAP1 inh inactive and VIM-2 inh inactive.
`C[C@H]1CN(c2ccc(N3CCNC[C@@H]3C)cc2C#N)CCN1Cc1ccccc1` gave ARFGAP1 inh inactive and ASAP1 inh inactive.
For COC(=O)C1(F)C(=O)NC(=O)NC1OC (configuration not stated) the results were ARFGAP1 inh inactive and ASAP1 inh inactive.
Cc1cccn2c(=O)c3cc(C#N)c(=NC(=O)c4ccncc4)n(CCCOC(C)C)c3nc12 was read as IMP-1 inh inactive, PHOSPHO1 inh 96, ARFGAP1 inh inactive, Calb FLC inactive, ASAP1 inh inactive and VIM-2 inh inactive.
COc1ccc(/C=N/Nc2ccc([N+](=O)[O-])cc2)cc1Cn1cc([N+](=O)[O-])cn1 was read as IMP-1 inh 4.6, PHOSPHO1 inh inactive, ARFGAP1 inh inactive, Calb FLC inactive, ASAP1 inh inactive and VIM-2 inh inactive.
`O=[N+]([O-])c1ccc(/C=N/Nc2ccc3ccccc3c2)o1` gave IMP-1 inh inactive, PHOSPHO1 inh inactive, ARFGAP1 inh inactive, Calb FLC inconclusive, ASAP1 inh 25 and VIM-2 inh inactive.
COC(=O)C1=C(C)N(Cc2cccc(C(F)(F)F)c2)C(=NCc2ccc3c(c2)OCO3)NC1c1cccc(Cl)c1 (configuration not stated) was read as ARFGAP1 inh inactive and ASAP1 inh inactive.
Screening Cc1ccc(SC(C)C(=O)Nc2ccncc2)cc1 (configuration not stated) returned IMP-1 inh inactive, PHOSPHO1 inh inactive, ARFGAP1 inh inactive, Calb FLC inactive, ASAP1 inh inactive and VIM-2 inh inactive.
CCCCCn1c(N)c(-c2nc3ccccc3s2)c2c([N+](=O)[O-])nn(C)c(=O)c21 was read as IMP-1 inh 6.9, PHOSPHO1 inh inactive, Calb FLC inactive and VIM-2 inh inactive.
Screening CCCN(C(=O)c1cn(CCC)c2ccccc12)c1ccc(Oc2cccnc2)cc1 returned ARFGAP1 inh inactive and ASAP1 inh inactive.
For CN(c1ccccc1)S(=O)(=O)c1cccc(C(=O)OCC(=O)NCc2ccco2)c1 the results were IMP-1 inh inactive, PHOSPHO1 inh 65.8, ARFGAP1 inh inactive, Calb FLC inactive, ASAP1 inh inactive and VIM-2 inh inactive.
Screening COCCNC(=S)Nc1ccccc1[N+](=O)[O-] returned IMP-1 inh inactive, PHOSPHO1 inh inactive, ARFGAP1 inh inactive, Calb FLC inactive, ASAP1 inh inactive and VIM-2 inh inactive.
For CCCc1c(C(=O)N/N=C/c2ccc3c(c2)OCO3)nnn1-c1nonc1N the results were ARFGAP1 inh inactive and ASAP1 inh inactive.
